Activity calls are given as the source filed them. No cut-off for these calls is given here.
What was measured:
[1] = target: Receptor tyrosine-protein kinase erbB-2 (Homo sapiens) (UniProt P04626); assay: Inhibition of human recombinant GST-tagged HER2 (catalytic domain 676 to end residues) autophosphorylation expressed in baculovirus infected Sf9 cells using poly( Glu, Tyr) 4:1 as substrate at 10 uM incubated for 60 mins by ELISA relative to control
How it was run: (§1)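 Wells coated with poly-Glu,Tyr (4:1), 20 µg/well overnight at 4 °C, then blocked with 5% BSA. GST-HER2 added at 200 ng/mL final in HEPES/NaCl/NaVO₄/BSA buffer. Reaction started with ATP spanning Km plus 10 mM MnCl₂ final, run 60 min at 37 °C, stopped with EDTA. Phosphotyrosine detected with HRP anti-pTyr and ABTS at 405 nm; triplicate.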

[2] = target: Receptor tyrosine-protein kinase erbB-2 (Homo sapiens) (UniProt P04626); assay: Inhibition of human recombinant GST-tagged HER2 (catalytic domain 676 to end residues) autophosphorylation expressed in baculovirus infected Sf9 cells using poly( Glu, Tyr) 4:1 as substrate at 1 uM incubated for 60 mins by ELISA relative to control; how it was run: as §1
[3] = target: Epidermal growth factor receptor (Homo sapiens) (UniProt P00533); assay: Inhibition of EGFR autophosphorylation in human A549 cells overexpressing EGFR at 1 to 10 uM treated with compound for 10 mins prior to EGF stimulation for 10 mins by Western blot analysis; type: cell-based
How it was run: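 A549 cells grown to 60-70% confluence, then serum-starved 24 h. Exposed to compound for 10 min, then stimulated with 100 ng/mL EGF for 10 min at 37 °C and lysed in RIPA with protease inhibitors. About 10 µg protein run on SDS-PAGE, blotted to PVDF. Phospho- and total EGFR probed at 1:1000, HRP secondaries, ECL detection; β-actin for normalization.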

[4] = target: Receptor tyrosine-protein kinase erbB-2 (Homo sapiens) (UniProt P04626); assay: Inhibition of HER2 autophosphorylation in human HCC1954 cells overexpressing HER2 at 0.02 to 2 uM incubated for 1 hr by Western blot analysis; type: cell-based
How it was run: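 HCC-1954 cells at 60-70% confluence exposed to 0.02 and 2 μM compound for 1 h, then lysed in RIPA with protease inhibitors. About 10 µg protein separated by SDS-PAGE and blotted to PVDF. Phospho- and total HER2 antibodies at 1:1000, HRP secondaries, ECL read-out; β-actin used for normalization.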

A549 [5] = assay: Antiproliferative activity against human A549 cells overexpressing EGFR assessed as reduction in cell viability at 1 to 60 uM incubated for 72 hrs by MTT assay; type: functional, cell-based
HCC1954 [6] = assay: Antiproliferative activity against human HCC1954 cells overexpressing HER2 assessed as reduction in cell viability at 1 to 60 uM incubated for 72 hrs by MTT assay; type: functional, cell-based
A549 [7] = assay: Antiproliferative activity against human A549 cells overexpressing EGFR assessed as reduction in cell viability incubated for 72 hrs by MTT assay; type: functional, cell-based; settings: A549, 72 h
How it was run: (§2)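 Cells seeded at 5×10^3/well in complete medium (DMEM or RPMI, 10% FBS) and left 24 h at 37 °C, 5% CO2. Compounds added at 0.5–150 μM for 72 h. MTT (0.3 mg/mL in PBS) applied for 3 h, formazan dissolved in DMSO, OD read at 570 nm against 650 nm reference. IC50 from four-parameter logistic fit; three experiments in triplicate.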

NCI-H1975 = assay: Antiproliferative activity against human NCI-H1975 cells assessed as reduction in cell viability incubated for 72 hrs by MTT assay; type: functional, cell-based; settings: NCI-H1975, 72 h; how it was run: as §2
HCC1954 [8] = assay: Antiproliferative activity against human HCC1954 cells overexpressing HER2 assessed as reduction in cell viability incubated for 72 hrs by MTT assay; type: functional, cell-based; settings: HCC1954, 72 h; how it was run: as §2
MCF7 = assay: Antiproliferative activity against human MCF7 cells assessed as reduction in cell viability incubated for 72 hrs by MTT assay; type: functional, cell-based; settings: MCF7, 72 h; how it was run: as §2
[9] = Drug uptake in human A549 cells overexpressing EGFR at 1 uM measured after 48 hrs by LC-MS/MS analysis; type: ADME, cell-based; settings: a549, 48 h
How it was run: (§3)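 A549 cells plated at 1.5×10^5 cells/well and exposed to 1 µM compound for 1, 4, 8, 24 and 48 h. Cells washed twice with ice-cold PBS, then lysed. Intracellular amount measured by LC-MS/MS against standard curves with a stable internal standard.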

[10] = Cmax in C57BL/6N mouse at 34 micromol/kg, po measured upto 24 hrs by LC-MS/MS analysis; type: ADME, organism-based; design: route oral; settings: in vivo, 34 µmol/kg
How it was run: (§4)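 Male C57BL/6N mice, 10-12 weeks old, n = 5 per group, fasted overnight, single oral gavage dose in 0.5% carboxymethyl cellulose: 0.1% Tween 80 in water. Serial tail bleeds of 10 μL at 0.25, 0.5, 1, 2, 4, 6, 8 and 24 h into 0.1 M citric acid pH 4.5, stored at -80 °C. Samples processed by protein precipitation and evaporation, then quantified in blood by LC-MS/MS.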

[11] = Tmax in C57BL/6N mouse at 34 micromol/kg, po measured upto 24 hrs by LC-MS/MS analysis; type: ADME, organism-based; settings: in vivo, 34 µmol/kg; how it was run: as §4
[12] = AUC (0 to 24 hrs) in C57BL/6N mouse at 34 micromol/kg, po measured upto 24 hrs by LC-MS/MS analysis; type: ADME, organism-based; design: time < 24 hr, route oral; settings: in vivo, 34 µmol/kg; how it was run: as §4
A549 [13] = assay: Antitumor activity against human A549 cells overexpressing EGFR xenografted in NOD/SCID mouse assessed as tumor volume at 86 micromol/kg, po administered once daily for 27 days measured at day 27 at 2 hrs after last administered dose (reference value: 1869 +/- 134 mm3); type: functional
How it was run: (§5)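 NOD/SCID mice (n=4 per group, 2 male, 2 female) injected in each flank with 5×10⁶ A549 cells in DMEM, 10% FBS. Daily oral dosing started at about 150–160 mm³ tumors; vehicle 0.5% carboxymethyl cellulose: 0.1% Tween 80 in water. Caliper measurements every three days, V = π×D×d²/6. Body weight and signs of discomfort monitored. Study ended day 27, 2 h post last dose.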

[14] = Drug concentration in NOD/SCID mouse blood xenografted with human A549 cells overexpressing EGFR at 86 micromol/kg, po administered once daily for 27 days and measured at day 27 at 2 hrs after last administered dose by LC-MS/MS analysis; type: ADME, organism-based; settings: 86 µmol/kg, read-out: Ct
How it was run: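 A549 xenografts in NOD/SCID mice dosed orally once daily for 27 days, vehicle 0.5% carboxymethyl cellulose: 0.1% Tween 80 in water. Blood collected 2 h after the final dose on day 27, with animals euthanized under isoflurane. Drug level quantified by LC-MS/MS.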

[15] = AUC (1 to 48 hrs) in human A549 cells overexpressing EGFR at 1 uM measured per 0.1 million cells by LC-MS/MS analysis; settings: a549, 48 h
[16] = Toxicity in NOD/SCID mouse xenografted with human A549 cells overexpressing EGFR assessed as changes in body weight at 86 micromol/kg, po administered once daily for 27 days; type: organism-based; settings: in vivo, 648 h; how it was run: as §5
[17] = Drug uptake in human A549 cells overexpressing EGFR at 1 uM measured after 24 hrs by LC-MS/MS analysis; type: ADME, cell-based; settings: a549, 24 h; how it was run: as §3

Receptor tyrosine-protein kinase erbB-2 (Homo sapiens), sequence (P04626 whole entry, the tested form may be a part): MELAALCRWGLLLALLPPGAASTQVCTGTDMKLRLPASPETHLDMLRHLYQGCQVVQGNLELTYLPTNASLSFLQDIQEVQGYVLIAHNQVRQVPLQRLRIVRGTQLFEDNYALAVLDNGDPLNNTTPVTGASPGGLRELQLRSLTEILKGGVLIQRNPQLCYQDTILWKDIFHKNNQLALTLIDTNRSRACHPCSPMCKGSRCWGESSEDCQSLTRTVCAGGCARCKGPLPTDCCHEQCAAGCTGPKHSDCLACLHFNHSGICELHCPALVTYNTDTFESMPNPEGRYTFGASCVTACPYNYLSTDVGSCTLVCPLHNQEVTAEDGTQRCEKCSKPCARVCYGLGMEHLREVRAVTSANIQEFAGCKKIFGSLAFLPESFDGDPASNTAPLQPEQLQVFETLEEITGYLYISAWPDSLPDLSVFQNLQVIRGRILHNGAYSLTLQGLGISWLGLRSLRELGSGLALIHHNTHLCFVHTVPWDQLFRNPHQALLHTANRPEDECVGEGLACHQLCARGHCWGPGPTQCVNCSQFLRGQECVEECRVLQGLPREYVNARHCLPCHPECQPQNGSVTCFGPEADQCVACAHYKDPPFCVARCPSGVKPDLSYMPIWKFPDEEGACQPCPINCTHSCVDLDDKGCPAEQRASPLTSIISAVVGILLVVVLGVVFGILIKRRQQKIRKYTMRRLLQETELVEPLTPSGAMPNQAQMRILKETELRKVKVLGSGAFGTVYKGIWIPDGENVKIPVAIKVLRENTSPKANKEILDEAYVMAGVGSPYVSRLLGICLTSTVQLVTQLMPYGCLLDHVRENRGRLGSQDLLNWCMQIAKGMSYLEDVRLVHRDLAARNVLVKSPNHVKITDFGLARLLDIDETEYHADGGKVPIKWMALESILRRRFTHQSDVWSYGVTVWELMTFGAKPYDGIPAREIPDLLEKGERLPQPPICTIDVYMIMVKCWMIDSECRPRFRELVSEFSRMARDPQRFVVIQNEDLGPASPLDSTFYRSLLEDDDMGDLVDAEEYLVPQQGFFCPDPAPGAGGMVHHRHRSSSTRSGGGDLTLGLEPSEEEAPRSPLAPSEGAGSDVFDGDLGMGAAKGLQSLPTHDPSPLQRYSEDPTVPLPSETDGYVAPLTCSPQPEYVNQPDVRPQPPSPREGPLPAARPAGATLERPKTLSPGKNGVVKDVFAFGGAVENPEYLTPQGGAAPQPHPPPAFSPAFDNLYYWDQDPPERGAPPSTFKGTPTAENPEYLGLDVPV
Epidermal growth factor receptor (Homo sapiens), sequence (P00533 whole entry): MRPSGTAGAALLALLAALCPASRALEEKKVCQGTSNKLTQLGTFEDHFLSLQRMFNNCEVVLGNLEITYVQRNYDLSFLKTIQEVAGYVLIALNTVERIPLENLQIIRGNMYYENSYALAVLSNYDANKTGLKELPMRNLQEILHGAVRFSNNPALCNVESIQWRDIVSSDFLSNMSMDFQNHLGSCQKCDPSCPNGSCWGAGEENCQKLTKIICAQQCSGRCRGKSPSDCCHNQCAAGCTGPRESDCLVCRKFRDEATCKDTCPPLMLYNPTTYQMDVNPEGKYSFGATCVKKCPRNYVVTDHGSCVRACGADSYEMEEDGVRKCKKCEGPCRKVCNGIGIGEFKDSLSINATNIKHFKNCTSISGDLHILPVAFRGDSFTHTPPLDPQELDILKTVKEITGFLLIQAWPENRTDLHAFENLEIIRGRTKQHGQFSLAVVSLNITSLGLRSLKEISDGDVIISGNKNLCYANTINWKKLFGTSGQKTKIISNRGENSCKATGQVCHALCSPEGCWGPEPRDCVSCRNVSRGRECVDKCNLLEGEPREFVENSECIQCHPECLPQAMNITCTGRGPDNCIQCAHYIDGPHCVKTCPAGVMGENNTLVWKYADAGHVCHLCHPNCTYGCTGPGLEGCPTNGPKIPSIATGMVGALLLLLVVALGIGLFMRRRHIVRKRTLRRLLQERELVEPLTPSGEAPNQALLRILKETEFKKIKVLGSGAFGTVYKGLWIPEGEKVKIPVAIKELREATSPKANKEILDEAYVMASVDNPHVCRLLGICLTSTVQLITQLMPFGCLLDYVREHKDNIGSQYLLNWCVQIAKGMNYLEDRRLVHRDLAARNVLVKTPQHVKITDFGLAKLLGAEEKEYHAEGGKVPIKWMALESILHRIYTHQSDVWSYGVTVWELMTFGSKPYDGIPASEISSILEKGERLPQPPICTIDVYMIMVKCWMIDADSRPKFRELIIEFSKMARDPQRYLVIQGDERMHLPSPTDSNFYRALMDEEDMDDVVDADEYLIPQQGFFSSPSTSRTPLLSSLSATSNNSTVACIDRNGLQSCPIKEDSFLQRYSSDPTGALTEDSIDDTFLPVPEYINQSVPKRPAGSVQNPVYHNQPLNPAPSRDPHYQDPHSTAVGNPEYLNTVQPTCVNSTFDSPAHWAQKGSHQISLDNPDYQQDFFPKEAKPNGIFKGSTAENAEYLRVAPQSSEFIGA

Work on Fc1cccc(COc2ccc(Nc3ncc(F)c4[nH]c(-c5ccco5)nc34)cc2Cl)c1 yielded an inhibition [1] of 79% and an inhibition [2] of 10%.

With CS(=O)(=O)CCNCc1ccc(-c2nc3c(Nc4ccc(OCc5cccc(F)c5)c(Cl)c4)ccnc3[nH]2)o1 the inhibition [3] was “Active”, the inhibition [1] was 46% and the inhibition [2] was 33%. For the same compound, the inhibition [4] was “Active”, the inhibition (A549 [5]) was “inactive” and the inhibition (HCC1954 [6]) was “inactive”.

For CS(=O)(=O)CCNCc1ccc(-c2ccc3ncnc(Nc4ccc(OCc5cccc(F)c5)c(Cl)c4)c3c2)o1 [LAPATINIB], the inhibition [1] was 97%, the inhibition [2] was 86% and the inhibition [4] was “Active”. The IC50 (A549 [7]) was 11 µM, the IC50 (NCI-H1975) was 9 µM and the IC50 (HCC1954 [8]) was 5 µM. For the same compound, the IC50 (MCF7) was 95 µM, the Drug uptake [9] was 0.02 nmol/100,000 cells and the Cmax [10] was 1470 nM. The Tmax [11] was 2 h, the AUC(0-t) at 24 h [12] was 6.7 µM·h and the Activity (A549 [13]) was 1338 mm3. It also gave a concentration at 2 h [14] of 2810 nM and an AUC [15] of 1.06 nmol/100.000 cells x h.

For Fc1cccc(COc2ccc(Nc3nccc4[nH]c(-c5ccco5)nc34)cc2Cl)c1, the inhibition [1] was 86%, the inhibition [2] was 82% and the inhibition (A549 [5]) was “inactive”. For the same compound, the inhibition (HCC1954 [6]) was “inactive”.

For Fc1cccc(COc2ccc(Nc3ncnc4[nH]c(-c5ccco5)nc34)cc2Cl)c1, the inhibition [1] was 86%, the inhibition [2] was 51% and the inhibition [4] was “Active”. For the same compound, the inhibition (A549 [5]) was “Active” and the inhibition (HCC1954 [6]) was “Active”.

With CS(=O)(=O)CCNCc1ccc(-c2nc3c(Nc4ccc(OCc5cccc(F)c5)c(Cl)c4)ncnc3[nH]2)o1 the inhibition [3] was “Active”, the inhibition [1] was 32% and the inhibition [2] was 28%. The inhibition (A549 [5]) was “Active”, the inhibition (HCC1954 [6]) was “Active” and the IC50 (A549 [7]) was 33 µM. For the same compound, the IC50 (NCI-H1975) was 30 µM, the IC50 (HCC1954 [8]) was 14 µM and the IC50 (MCF7) was 105 µM. The Drug uptake [9] was 0.01 nmol/100,000 cells, the Cmax [10] was 70 nM and the Tmax [11] was 2 h. The AUC(0-t) at 24 h [12] was 0.87 µM·h and the AUC [15] was 0.35 nmol/100.000 cells x h.

For Fc1cccc(COc2ccc(Nc3ccnc4[nH]c(-c5ccco5)nc34)cc2Cl)c1, the inhibition [3] was “Active”, the inhibition [1] was 58% and the inhibition [2] was 24%. The inhibition (A549 [5]) was “Active”, the inhibition (HCC1954 [6]) was “Active” and the IC50 (A549 [7]) was 3 µM. It also gave an IC50 (NCI-H1975) of 10 µM, an IC50 (HCC1954 [8]) of 9 µM and an IC50 (MCF7) of 126 µM. For the same compound, the Drug uptake [9] was 0.04 nmol/100,000 cells, the Cmax [10] was 300 nM and the Tmax [11] was 2 h. The AUC(0-t) at 24 h [12] was 2.1 µM·h, the Activity (A549 [13]) was 1311 mm3 and the Activity [16] was “Non-Toxic”. The concentration at 2 h [14] was 640 nM, the Drug uptake [17] was “Active” and the AUC [15] was 1.5 nmol/100.000 cells x h.

For CS(=O)(=O)CCNCc1ccc(-c2nc3c(Nc4ccc(OCc5cccc(F)c5)c(Cl)c4)ncc(F)c3[nH]2)o1, the inhibition [1] was 13%, the inhibition [2] was 0% and the inhibition [4] was “Active”.

In the case of CS(=O)(=O)CCNCc1ccc(-c2nc3c(Nc4ccc(OCc5cccc(F)c5)c(Cl)c4)nccc3[nH]2)o1, the inhibition [3] is reported as “Active”, the inhibition [1] is reported as 34% and the inhibition [2] is reported as 25%. The inhibition [4] was “Active”.

— ChEMBL document CHEMBL4350987, “Design, synthesis and biological evaluation of novel substituted purine isosters as EGFR kinase inhibitors, with promising pharmacokinetic profile and in vivo efficacy” (Eur J Med Chem, 2019)
